According to ChEMBL document CHEMBL1145834, “Novel selective hindlimb vasodilators: synthesis and biological activity of 1-acyl-4-aminopiperidine derivatives” (2003):

What was measured:
Format in all cases: functional, Canis lupus familiaris
[1] = organism: Canis familiaris; assay: Vasodilatory activity (at 10 nmol) relative to nifedipine (at 1 nmol) by femoral artery blood flow (FBF) in autoperfused canine femoral artery preparations.
How it was run: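 Dogs were anesthetized with pentobarbital (30 mg/kg iv, then 4 mg/kg/h infusion) and heparinized (700 U/kg, then 100 U/kg/h). The right femoral artery was autoperfused with carotid blood at 90 mL/min by pump. Flow was read by electromagnetic flowmeter in the circuit, and drugs were given intra-arterially by microsyringe. Ratio = effect of test compound (10 nmol) / effect of nifedipine (1 nmol). Means ± SE, n = 3 or 1.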

[2] = organism: Canis familiaris; assay: Vasodilatory activity (at 100 nmol) relative to nifedipine (at 10 nmol) by coronary artery blood flow (CBF) in isolated blood perfused canine heart preparations.
How it was run: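 The canine heart was isolated after pentobarbital (30 mg/kg iv), heparin (500 U/kg) and exsanguination. A septum–papillary muscle preparation was perfused with donor-dog blood via the anterior septal artery at constant 100 mmHg. It was preloaded to 2 g and paced at 120/min with 5 ms pulses at 1.2× threshold. Septal artery flow was read by electromagnetic flowmeter as CBF, and drugs were given intra-arterially. Ratio = effect of test compound (100 nmol) / effect of nifedipine (10 nmol). Means ± SE, n = 3 or 1.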

[3] = system: Canis familiaris; assay: Cardiovascular effect upon femoral artery blood flow(FBF) in anesthetized open-chest dogs at a dose of 10 ug/ kg administered intravenously
How it was run: (§1)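 Mongrel dogs anesthetized with pentobarbital sodium 30 mg/kg, open chest. Parameters allowed to stabilize, then drug given as single 10 μg/kg iv dose via femoral vein cannula. FBF and CBF expressed as % change from predose value; BP as change from predose value. Means ± SE, n = 3.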

[4] = system: Canis familiaris; assay: Cardiovascular effect upon coronary artery blood flow(CBF) in anesthetized open-chest dogs at a dose of 10 ug/ kg administered intravenously; how it was run: as §1
[5] = system: Canis familiaris; assay: Cardiovascular effect upon blood pressure(BP) in anesthetized open-chest dogs at a dose of 10 ug/ kg administered intravenously; how it was run: as §1

Structure (SMILES) | FBF Ratio [1] | CBF Ratio [2] | FBF % change [3] | CBF % change [4] | BP [5] | FBF Ratio [3] | CBF Ratio [4]
CN(CCc1ccccc1)C1CCN(C(=O)c2cccc3c2NC(=O)CC3)CC1.Cl | 0.62 | 0.09 |  |  |  |  | 
COc1cc(C(=O)N2CCC(N(C)CCc3ccccc3)CC2)cc2ccc(O)nc12.Cl | 1.36 | 0.04 | 55 | 10 | -10 mmHg |  | 
CCCc1cc(C(=O)N2CCC(N(C)CCc3ccccc3)CC2)cc2ccc(O)nc12.Cl | 1.61 | 0.35 | 67 | 8 | -22 mmHg |  | 
Cc1cc2c(cc1C(=O)N1CCC(N(C)CCc3ccccc3)CC1)CCC(=O)N2.O=C(O)C(=O)O | 3.01 | 0.02 | 41 | 11 | -13 mmHg |  | 
CCC(=O)Nc1cc(C)c(C(=O)N2CCC(N(C)CCc3ccccc3)CC2)cc1C.Cl | 0.49 | 0 |  |  |  |  | 
COc1cc2c(cc1C(=O)N1CCC(N(C)CCc3ccccc3)CC1)CCC(=O)N2.Cl | 1.98 | 0 | 26 | 8 | -8 mmHg |  | 
CCc1cc(C(=O)N2CCC(N(C)CCc3ccccc3)CC2)cc2c1NC(=O)CC2.O=C(O)C(=O)O | 1.07 | 0.18 | 54 | 15 | -26 mmHg |  | 
CCC(=O)Nc1ccc(C(=O)N2CCC(N(C)CCc3ccccc3)CC2)cc1Cl.Cl | 1.71 | 0.16 |  |  |  |  | 
COc1cc2nc(O)ccc2cc1C(=O)N1CCC(N(C)CCc2ccccc2)CC1 | 1.07 | 0.04 | 26 | 7 | -9 mmHg |  | 
CCC(=O)Nc1ccc(C(=O)N2CCC(N(C)CCc3ccccc3)CC2)c(C)c1C.Cl | 0.43 | 0 |  |  |  |  | 
CN(CCc1ccccc1)C1CCN(C(=O)c2cc([N+](=O)[O-])c3nc(O)ccc3c2)CC1.Cl | 1.6 | 1.15 | 32 | 9 | -21 mmHg |  | 
CN(CCc1ccccc1)C1CCN(C(=O)c2cccc3nc(O)ccc23)CC1.Cl | 0.32 | 0.01 |  |  |  |  | 
CCC(=O)Nc1ccc(C(=O)N2CCC(N(C)CCc3ccccc3)CC2)cc1 | 1.23 | 0.02 | 38 | 5 | -7 mmHg |  | 
CN(CCc1ccccc1)C1CCN(C(=O)C2CC(=O)Nc3ccccc32)CC1.Cl (stereo not drawn) | 0.85 | 0.01 | 101 | 13 | -15 mmHg |  | 
CC(C)c1cc(C(=O)N2CCC(N(C)CCc3ccccc3)CC2)cc2c1NC(=O)CC2.Cl | 1.13 | 0.25 | 73 | 15 | -19 mmHg |  | 
CCC(=O)Nc1c(C)cc(C(=O)N2CCC(N(C)CCc3ccccc3)CC2)cc1Cl.Cl | 0.1 | 0.08 |  |  |  |  | 
Cc1cc(C(=O)N2CCC(N(C)CCc3ccccc3)CC2)cc2c1NC(=O)CC2.Cl | 0.67 | 0.14 | 32 | 13 | -26 mmHg |  | 
CN(CCc1ccccc1)C1CCN(C(=O)c2cc3c(c([N+](=O)[O-])c2)NC(=O)CC3)CC1 | 0.68 | 0.28 |  |  |  |  | 
CCC(=O)Nc1ccc(C(=O)N2CCC(N(C)CCc3ccccc3)CC2)cc1[N+](=O)[O-].Cl | 0.29 | 0.26 |  |  |  |  | 
CN(CCc1ccccc1)C1CCN(C(=O)c2ccc3c(c2)NC(=O)CC3)CC1 | 0.19 | 0.07 |  |  |  |  | 
CN(CCc1ccccc1)C1CCN(C(=O)c2ccc3c(c2)CCC(=O)N3)CC1.Cl | 1.64 | 0 | 38 | 11 | -9 mmHg |  | 
CCC(=O)Nc1c(C)cc(C(=O)N2CCC(N(C)CCc3ccccc3)CC2)cc1[N+](=O)[O-] | 0.24 | 0.09 |  |  |  |  | 
CCC(=O)Nc1c(C)cc(C(=O)N2CCC(N(C)CCc3ccccc3)CC2)cc1OC.Cl | 0.7 | 0 |  |  | -14 mmHg | 48 | 11
CCc1cc(C(=O)N2CCC(N(C)CCc3ccccc3)CC2)cc2ccc(O)nc12.O=C(O)C(=O)O | 0.96 | 0.18 | 78 | 26 | -22 mmHg |  | 
COC(=O)C1=C(C)NC(C)=C(C(=O)OC)C1c1ccccc1[N+](=O)[O-] [NIFEDIPINE] |  |  | -28 | 104 | -37 mmHg |  | 
